Assay results: publication PMC6068850 (World Journal of Hepatology, 2018)
Converted amounts (≈) assume the structure as drawn.

What was measured:
[1] = In vitro release kinetics in rat intestinal homogenates; format: in vitro ADME; details: for % Prodrug hydrolysed / K ± SD (hydrolysis rate constant): rat intestinal homogenates; for % Prodrug hydrolysed: over 6 h; for K ± SD (hydrolysis rate constant): first-order kinetics, average of three readings; for half-life: rat, intestinal homogenates
Outline: (§1)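 Incubations in rat stomach homogenate ran up to 3 h; those in intestinal homogenate ran up to 6 h. Intact prodrug and released INH were quantified simultaneously by validated reverse-phase C18 HPLC using prodrug-specific mobile phases at 1 mL/min with UV detection. Percent hydrolysed and INH released came from calibration curves. Rate constants, half-lives and kinetic order were calculated; samples were run in triplicate.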

[2] = In vitro stability in phosphate buffer; format: physicochemical; details: 0.05 mol/L phosphate buffer, 37 °C, till 6 h, HPLC
Outline: (§2)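 5 mL aliquots were replaced with fresh buffer at 0, 15, 30, 45, 60 min, then every 30 min to 3 h (HCl) or 6 h (phosphate). Analysed by reverse-phase C18 HPLC against 10-100 μg/mL calibration curves; triplicate.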

[3] = In vitro stability in HCl buffer; format: physicochemical; details: 0.05 mol/L HCl, 37 °C, till 3 h, HPLC
Outline: as §2

[4] = system: glutathione peroxidase (GSHPx); assay: Liver glutathione peroxidase, hepatoprotective study; format: in vivo, Wistar rats; details: 21 d oral; for Level of GSHPx re-established: dose equimolar to INH 150 mg/kg/day
Wistar rats = assay: Evaluation of hepatoprotective potential; format: in vivo; details: male Wistar rats, 21 d oral
Outline: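 Male Wistar rats (180-200 g), acclimatized 1 wk, randomized into 8 groups of 6. Oral suspensions in 1% sodium CMC for 21 d: INH 150 mg/kg/day, prodrugs and physical mixtures equimolar to INH, saline control. On day 22, rats were fasted overnight, bled retrobulbarly and sacrificed. Endpoints: serum ALT/AST, TG, cholesterol; liver SOD, GSHPx, MDA; blinded H&E histology.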

[5] = In vitro release in rat stomach homogenates; format: in vitro ADME; details: till 3 h
Outline: as §1

[6] = In vivo release studies after oral administration of NI; set-up: species or system Wistar rats
Outline: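 Male Wistar rats were fasted 24 h and housed individually in metabolic cages. They received an oral suspension of test compound in 1.0 mL saline, 309 mg/kg (equimolar to INH). EDTA blood was collected at 0 min, every 15 min for 1 h, every 2 h to 10 h, and at 24 h. Samples were spun 5000 rpm at 0-5 °C, methanol-precipitated and analysed by HPLC. Urine and faeces were pooled over 24 h.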

[7] = system: aspartate aminotransferase (AST); assay: Estimation of serum aspartate aminotransferase; format: in vivo, Wistar rats; details: 21 d oral, mean ± SEM
Outline: (§3)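 Serum aminotransferases were measured colorimetrically with commercial kits (Reitman–Frankel method). Male Wistar rats (6/group) were dosed orally for 21 d in 1% sodium CMC, INH 150 mg/kg/day, test compounds equimolar. Blood was drawn retrobulbarly after an overnight fast on day 22. Mean ± SEM; one-way ANOVA with Dunnett's test versus the INH group.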

[8] = system: alanine aminotransferase (ALT); assay: Estimation of serum alanine aminotransferase; format: in vivo, Wistar rats; details: 21 d oral, mean ± SEM
Outline: as §3

[9] = system: superoxide dismutase (SOD); assay: Liver superoxide dismutase activity, hepatoprotective study; format: in vivo, Wistar rats; details: 21 d oral; for Level of SOD re-established: dose equimolar to INH 150 mg/kg/day
Aqueous solubility = format: physicochemical; details: aqueous (water)
malondialdehyde (MDA) = assay: Assay of lipid peroxidation products in liver; format: in vivo, Wistar rats; details: 21 d oral, treated groups vs INH-treated group
Outline: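 Hepatic lipid peroxidation was measured as thiobarbituric-acid-reactive MDA (Ohkawa method). 1,1,3,3-tetraethoxypropane was the standard, and results were expressed as micromoles per gram of tissue. Livers came from male Wistar rats (6/group) given oral suspensions in 1% sodium CMC for 21 d, INH 150 mg/kg/day, test compounds equimolar. Mean ± SEM; one-way ANOVA/Dunnett versus the INH group.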

rat liver = assay: Histopathological analysis of rat liver; format: in vivo, Wistar rats; details: H&E-stained liver sections, 21 d oral
Outline: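 Male Wistar rats (180-200 g), acclimatized 1 wk at 24 ± 1 °C, 45%-55% humidity, 12:12 h light/dark; 8 groups of 6. Oral dosing for 21 d as a suspension in 1% sodium CMC, with doses equimolar to the parent drug. On day 22, rats were fasted overnight, bled and sacrificed. Liver was washed in ice-cold saline, fixed in 10% formalin, sectioned, H&E-stained and photographed under light microscopy.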

Compound	% Prodrug hydrolysed [1]	K ± SD (hydrolysis rate constant) [1]	half-life [1]	Stability in phosphate buffer, pH 7.4 [2]	Stability in HCl buffer, pH 1.2 [3]	Level of GSHPx re-established [4]	Hepatoprotective potential assessment (overall) (Wistar rats)	Release of INH in stomach homogenates [5]	AST level [7]	ALT level [8]	Level of SOD re-established [9]	solubility (Aqueous solubility)	Effect on MDA level (in words) (malondialdehyde (MDA))	Liver histopathology findings (rat liver)	also measured
CC(=O)NC(CS)C(=O)NNC(=O)c1ccncc1 (stereo not shown) [NI, N-{1-mercaptomethyl-2-oxo-2-[N’-(pyridine-4-carbonyl)-hydrazino]-ethyl}-acetamide]	94.93%	0.0034 min⁻¹	3.89 h	Stable	Stable	100%	noteworthy effects	Negligible	46 ± 7.30 U/L	48 ± 4.50 U/L	93.39%	104 mg/mL (≈ 368 mM)	better compared to that achieved with MI	reversal of such pathology, with no evidence of necrosis, inflammation or fibrosis	INH in urine and faeces samples ([6]; 24 h pooled samples): without any presence; Intact NI in urine and faeces samples ([6]; 24 h pooled samples): not observed; Time at which intact NI completely disappeared from blood ([6]; Wistar rats, blood): 7.5 to 9 h; Time from which concentration of intact NI in blood started declining ([6]; Wistar rats, blood): 5.5 to 6.5 h; Time of appearance of intact NI in blood ([6]; Wistar rats, blood): 2 to 2.5 h
CSCCC(N)C(=O)NNC(=O)c1ccncc1 (stereo not shown) [MI, Isonicotinic acid N’-(2-amino-4-methylsulfanyl-butyryl)-hydrazide]	86.55%	0.0051 min⁻¹	3.02 h	Stable	Stable	93.87%	moderate effects	Negligible	–	–	88.69%	114 mg/mL (≈ 425 mM)	–	minimal inflammation, with minimal portal triaditis and mild dilation of blood sinusoids	–
NNC(=O)c1ccncc1 [INH, isoniazid, reference compound]	–	–	–	–	–	–	–	–	148 ± 7.60 U/L	144 ± 7.70 U/L	–	135 mg/mL (≈ 984 mM)	significantly higher	all these pathological changes were noticed	Effect on level of GSHPx (in words) [4]: significantly lower; Effect on level of SOD (in words) [9]: significantly lower
CC(S)C(=O)NCC(=O)NNC(=O)c1ccncc1 (stereo not shown) [MGI, 2-Mercapto-N-{2-oxo-2-[N’-(pyridine-4-carbonyl)-hydrazino]-ethyl}-propionamide]	70.11%	0.0033 min⁻¹	3.62 h	Stable	Stable	91.83%	moderate effects	Negligible	–	–	71.98%	94 mg/mL (≈ 333 mM)	better compared to that achieved with MI	minimal inflammation, with minimal portal triaditis and mild dilation of blood sinusoids	–
